Laboratory results reported in ChEMBL document CHEMBL4152241, “Discovery of coumarin-dihydroquinazolinone analogs as niacin receptor 1 agonist with in-vivo anti-obesity efficacy” (Eur J Med Chem, 2018).
Calls of active or inactive are those of the source. No cut-off for these calls is given here.

Columns and labels:
Mus musculus [1] = assay: Effect on total cholesterol level in high fat diet-induced obese C57BL/6J mouse model at 20 mg/kg, po for 6 weeks (reference value: 120.8 +/- 7.206 mg/dl); type: functional
Mus musculus [2] = assay: Anti-obesity activity in high fat diet-induced obese C57BL/6J mouse model assessed as reduction in body weight gain at 20 mg/kg, po for 6 weeks; type: functional, organism-based
Procedure, shortened: (§1)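 Male C57BL/6J mice, 5-6 weeks old, 22-25 g, fed 60% fat diet to induce obesity. Dosed orally once at 20 mg/kg for six weeks; drug dissolved in DMSO, then mixed into 5% gum acacia in normal saline (working DMSO <5%). Controls were vehicle-treated HFD mice. Body weight was tracked, and fasting glucose was read by glucose meter after a 16 h fast; n=4-6.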

Mus musculus [3] = assay: Effect on LDL cholesterol level in high fat diet-induced obese C57BL/6J mouse model at 20 mg/kg, po for 6 weeks (reference value: 11.56 +/- 1.587 mg/dl); type: functional
Mus musculus [4] = assay: Effect on HDL cholesterol level in high fat diet-induced obese C57BL/6J mouse model at 20 mg/kg, po for 6 weeks (reference value: 57.8 +/- 3.385 mg/dl); type: functional
Mus musculus [5] = assay: Anti-obesity activity in high fat diet-induced obese C57BL/6J mouse model assessed as reduction in body weight at 20 mg/kg, po for 6 weeks; type: functional; procedure, shortened: as §1
Mus musculus [6] = assay: Anti-obesity activity in high fat diet-induced obese C57BL/6J mouse model assessed as fat mass at 20 mg/kg, po for 6 weeks by NMR-MRI analysis (reference value: 16.52 +/- 1.154 g); type: functional
Mus musculus [7] = assay: Anti-obesity activity in high fat diet-induced obese C57BL/6J mouse model assessed as lean mass at 20 mg/kg, po for 6 weeks by NMR-MRI analysis (reference value: 25.58 +/- 0.6789 g); type: functional
Mus musculus [8] = assay: Effect on serum triglyceride level in high fat diet-induced obese C57BL/6J mouse model at 20 mg/kg, po for 6 weeks (reference value: 40.96 +/- 4.592 mg/dl); type: functional
Mus musculus [9] = assay: Anti-obesity activity in high fat diet-induced obese C57BL/6J mouse model assessed as fasting glucose level at 20 mg/kg, po for 6 weeks (reference value: 93.17 +/- 5.793 mg/dL); type: functional; procedure, shortened: as §1
Mus musculus [10] = assay: Antiobesity activity in high fat diet-induced obese C57BL/6J mouse model assessed as improvement in glucose tolerance at 20 mg/kg, po measured post glucose challenge by intraperitoneal glucose tolerance test; type: functional, organism-based
Procedure, shortened: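 After six weeks of oral dosing (20 mg/kg) in HFD obese C57BL/6J mice, animals were fasted 16 h and baseline glucose was taken from the tail tip. Glucose 2 g/kg was given i.p., and blood glucose was measured at 15, 30, 60, 90 and 120 min. Mean ± SEM, 4-5 mice/group.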

Mus musculus [11] = assay: Anti-obesity activity in high fat diet-induced obese C57BL/6J mouse model assessed as plasma leptin level at 20 mg/kg, po for 6 weeks (reference value: 1751 +/- 325.4 pg/mg); type: functional
Mus musculus [12] = assay: Anti-obesity activity in high fat diet-induced obese C57BL/6J mouse model assessed as reduction in body weight gain at 10 mg/kg, po for 6 weeks; type: functional, organism-based
Procedure, shortened: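 High-fat (60% fat) diet-induced obese male C57BL/6J mice, started at 5-6 weeks old and 22-25 g. Oral dosing for six weeks from a DMSO stock diluted into 5% gum acacia/normal saline (working DMSO <5%), against HFD vehicle controls. Cumulative body weight gain tracked over treatment, n=4-5, analysed by two-way ANOVA.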

Mus musculus [13] = assay: Anti-obesity activity in high fat diet-induced obese C57BL/6J mouse model assessed as decrease in fat mass at 10 mg/kg, po for 6 weeks by NMR-MRI analysis; type: functional, organism-based
Procedure, shortened: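 Male C57BL/6J mice, 5-6 weeks old (22-25 g), made obese on a 60% fat diet. Dosed orally for six weeks, dissolved in DMSO then mixed into 5% gum acacia in normal saline (working DMSO <5%), against HFD vehicle-treated mice. Total body fat compared at end of treatment, n=4-5/group, by one-way ANOVA with Newman-Keuls test.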

Compound | Activity (Mus musculus [1]) [mg/dL] | Activity (Mus musculus [2]) | Activity (Mus musculus [3]) [mg/dL] | Activity (Mus musculus [4]) [mg/dL] | Activity (Mus musculus [5]) [g] | Activity (Mus musculus [6]) [g] | Activity (Mus musculus [7]) [g] | Activity (Mus musculus [8]) [mg/dL] | Activity (Mus musculus [9]) [mg/dL] | Activity (Mus musculus [10]) | Activity (Mus musculus [11]) [pg/mg] | Activity (Mus musculus [12]) | Activity (Mus musculus [13])
COc1ccc(-c2cc3cc(C4Nc5ccccc5C(=O)N4C)cc(C)c3oc2=O)cc1 (stereo not drawn) | 95.6 | Active | 10.4 | 45.92 | 0.72 | 13.01 | 23.16 | 36.97 | 63 | inactive | 807.6 |  | 
C[C@H]1CNCCc2ccc(Cl)cc21 |  |  |  |  |  |  |  |  |  |  |  | Active | Active
